Experimental data taken from ChEMBL document CHEMBL2046280, “Discovery of the novel potent and selective FLT3 inhibitor 1-{5-[7-(3- morpholinopropoxy)quinazolin-4-ylthio]-[1,3,4]thiadiazol-2-yl}-3-p-tolylurea and its anti-acute myeloid leukemia (AML) activities in vitro and in vivo” (J Med Chem, 2012).

How the values were obtained:
HCT-116 = experiment: Cytotoxicity against FLT3-independent human HCT116 cells after 72 hrs by MTT assay; format: functional, cell-based; details: HCT-116, 72 h
Method in brief: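 Adherent lines at 2−5 × 10³ cells/well were allowed to settle 24 h, then the medium was replaced with serial inhibitor dilutions for 72 h. MTT was added for 2−4 h, followed by dissolution in 100% DMSO. OD read at 570 nm. Viability relative to 0.1% DMSO controls; triplicate. Grown in RPMI 1640 or DMEM with 10% FBS, 5% CO₂, 37 °C.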

MV4-11 [1] = experiment: Cytotoxicity against FLT3-dependent human MV4-11 cells after 72 hrs by MTT assay; format: functional, cell-based; details: MV4-11, 72 h
Method in brief: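 Leukemia cells at 1−4 × 10⁴ per well were exposed to increasing inhibitor concentrations for 72 h at 37 °C. MTT was then added for 2−4 h, and cells were lysed with 20% acidified SDS. OD read at 570 nm. Viability relative to 0.1% DMSO controls; triplicate. MV4-11 grown in IMDM, others in RPMI 1640 or DMEM with 10% FBS.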

[2] = Cmax in Sprague-Dawley rat at 40 mg/kg, ip; format: ADME, organism-based; design: dose 40 mg/kg, route intraperitoneal; details: in vivo
Method in brief: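 Male Sprague−Dawley rats (200−250 g), n = 3, fasted overnight, with a femoral-vein catheter for blood sampling. Single 40 mg/kg ip dose; plasma drug levels measured by LC-MS/MS.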

[3] = target: T1, Receptor-type tyrosine-protein kinase FLT3 (Homo sapiens, UniProt P36888); experiment: Inhibition of human FLT3
T1 sequence (P36888 whole entry): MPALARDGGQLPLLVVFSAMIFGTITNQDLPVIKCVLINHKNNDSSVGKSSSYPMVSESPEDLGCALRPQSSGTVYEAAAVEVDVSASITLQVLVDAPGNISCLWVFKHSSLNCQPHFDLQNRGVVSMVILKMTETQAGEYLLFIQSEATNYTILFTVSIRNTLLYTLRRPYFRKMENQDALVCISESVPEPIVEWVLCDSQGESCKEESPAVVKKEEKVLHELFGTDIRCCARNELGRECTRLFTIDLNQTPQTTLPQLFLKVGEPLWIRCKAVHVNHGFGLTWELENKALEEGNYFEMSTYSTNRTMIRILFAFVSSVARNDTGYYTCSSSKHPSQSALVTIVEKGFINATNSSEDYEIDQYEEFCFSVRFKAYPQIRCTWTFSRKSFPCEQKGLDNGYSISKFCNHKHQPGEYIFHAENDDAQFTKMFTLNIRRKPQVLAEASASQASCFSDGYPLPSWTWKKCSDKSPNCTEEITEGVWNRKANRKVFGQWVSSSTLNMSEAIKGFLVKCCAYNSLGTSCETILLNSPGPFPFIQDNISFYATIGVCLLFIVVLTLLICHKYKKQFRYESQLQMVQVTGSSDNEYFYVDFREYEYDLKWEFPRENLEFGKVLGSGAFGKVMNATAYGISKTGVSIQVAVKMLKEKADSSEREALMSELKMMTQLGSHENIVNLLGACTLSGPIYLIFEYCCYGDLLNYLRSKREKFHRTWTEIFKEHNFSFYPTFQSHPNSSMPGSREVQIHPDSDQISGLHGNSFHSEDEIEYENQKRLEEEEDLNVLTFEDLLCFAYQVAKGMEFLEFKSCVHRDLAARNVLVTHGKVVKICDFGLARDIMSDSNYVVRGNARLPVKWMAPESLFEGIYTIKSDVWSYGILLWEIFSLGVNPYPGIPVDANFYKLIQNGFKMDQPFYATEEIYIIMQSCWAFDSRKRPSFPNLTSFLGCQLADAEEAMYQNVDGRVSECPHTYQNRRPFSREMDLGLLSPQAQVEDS
Method in brief: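 Human FLT3 kinase assayed across a dose−response series at 200 μM ATP.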

MV4-11 [4] = experiment: Antitumor activity against human MV4-11 cells xenografted in NOD-SCID mouse assessed as tumor growth inhibition at 50 mg/kg, ip once daily for 21 days measured every 3 days; format: functional; details: MV4-11, ip, route intraperitoneal, read-out: GI

SMILES	IC50 (HCT-116) [nM]	IC50 (MV4-11 [1]) [nM]	Cmax [2] [ng/mL]	IC50 [3] [nM]	inhibition in vivo at 50 mg/kg (MV4-11 [4]) [%]
COCCOc1cc2ncnc(Sc3nc(CC(=O)Nc4cccc(Cl)c4)cs3)c2cc1OCCOC	> 10000	3200			
COc1cc2ncnc(Sc3nccs3)c2cc1OCCN1CCCC1	> 10000	1240			
O=C(Nc1cccc(Cl)c1)Nc1nnc(Sc2ncnc3cc(OCCCN4CCOCC4)ccc23)s1	> 10000	12			
COc1cc2ncnc(Sc3nccs3)c2cc1OCCCN(C)C	> 10000	1130			
COCCOc1cc2ncnc(Sc3nc(C)c(CC(=O)Nc4nc5ccc(OC)cc5s4)s3)c2cc1OCCOC	> 10000	1900			
C#Cc1cccc(NC(=O)Nc2nnc(Sc3ncnc4cc(OCCCN5CCOCC5)ccc34)s2)c1	> 10000	0.3	2740	6	< 50
COCCOc1cc2ncnc(Sc3nc(C)c(CC(=O)Nc4cccc(C(F)(F)F)c4)s3)c2cc1OCCOC	> 10000	25			
COc1cc2ncnc(Sc3nc(C)c(CC(=O)NCc4ccc(Cl)cc4)s3)c2cc1OC	> 10000	> 10000			
COCCOc1cc2ncnc(Sc3nnc(NC(=O)Nc4ccc(C(F)(F)F)cc4)s3)c2cc1OCCOC	> 10000	300			
COCCOc1cc2ncnc(Sc3nnc(NC(=O)Nc4cccc(Br)c4)s3)c2cc1OCCOC	> 10000	22			
COCCOc1cc2ncnc(Sc3nnc(NC(=O)Nc4ccc(C)cc4)s3)c2cc1OCCOC	> 10000	22			
COc1cc2ncnc(Sc3nccs3)c2cc1OC	> 10000	1140		7	
C=CC(=O)Nc1nnc(Sc2ncnc3cc(OCCCN4CCOCC4)ccc23)s1	> 10000	6000			
COCCOc1cc2ncnc(Sc3nc(CC(=O)Nc4cccc(C(F)(F)F)c4)cs3)c2cc1OCCOC	> 10000	830			
COc1cc2c(N3CCN(C(=O)Nc4ccc(OC(C)C)cc4)CC3)ncnc2cc1OCCCN1CCCCC1 [TANDUTINIB]		55			
COc1cc2ncnc(Sc3nccs3)c2cc1OCCN1CCOCC1	> 10000	2950			
CCN(CC)CCNC(=O)c1c(C)[nH]c(/C=C2\C(=O)Nc3ccc(F)cc32)c1C [SUNITINIB]		3			
COc1cc2c(Sc3nccs3)ncnc2cc1OCCN1CCCC1	> 10000	1600			
C=CC(=O)Nc1nnc(Sc2ncnc3cc(OCCOC)c(OCCOC)cc23)s1	> 10000	> 10000			
COCCOc1cc2ncnc(Sc3nc(C)c(CC(=O)Nc4ccc(C(F)(F)F)cc4)s3)c2cc1OCCOC	> 10000	27			
COCCOc1cc2ncnc(Sc3nnc(NC(=O)Nc4cccc(F)c4)s3)c2cc1OCCOC	> 10000	400			
COCCOc1cc2ncnc(Sc3nc(C)c(CC(=O)NC4CC4)s3)c2cc1OCCOC	> 10000	2420			

SMILES	IC50 (HCT-116) [nM]	IC50 (MV4-11 [1]) [nM]	Cmax [2] [ng/mL]	IC50 [3] [nM]	inhibition in vivo at 50 mg/kg (MV4-11 [4]) [%]
COc1cc2ncnc(Sc3nc(C)cs3)c2cc1OC	> 10000	3680			
COc1cc2ncnc(Sc3nccs3)c2cc1OCCN1CCCCC1	> 10000	1610			
COCCOc1cc2ncnc(Sc3nnc(NC(=O)Nc4cccc(Cl)c4)s3)c2cc1OCCOC	> 10000	20			
COCCOc1cc2ncnc(Sc3nc(CC(=O)Nc4cc(C)cc(C)c4)cs3)c2cc1OCCOC	> 10000	9040			
COc1cc2c(Sc3nccs3)ncnc2cc1OCCN1CCOCC1	> 10000	3000			
COCCOc1cc2ncnc(Sc3nc(CC(=O)Nc4ccc(C(F)(F)F)cc4)cs3)c2cc1OCCOC	> 10000	2880			
COc1cc2ncnc(Sc3nc(C)c(CC(=O)Nc4cc(Cl)cc(Cl)c4)s3)c2cc1OC	> 10000	1400			
COc1cc2ncnc(Sc3nc(C)c(CC(=O)Nc4ccc(NC(C)=O)cc4)s3)c2cc1OC	> 10000	> 5000			
O=C(Nc1ccccc1)Nc1nnc(Sc2ncnc3cc(OCCCN4CCOCC4)ccc23)s1	> 10000	10			
COc1cc2ncnc(Sc3nc(C)c(CC(=O)Nc4cccc(C(F)(F)F)c4)s3)c2cc1OC	> 10000	20			
COc1cc2ncnc(Sc3nncs3)c2cc1OC	> 10000	1200		9	
COCCOc1cc2ncnc(Sc3nccs3)c2cc1OCCOC	> 10000	1400			
COCCOc1cc2ncnc(Sc3nc(C)c(CC(=O)Nc4cccc(Cl)c4)s3)c2cc1OCCOC	> 10000	210			
COCCOc1cc2ncnc(Sc3nncs3)c2cc1OCCOC	> 10000	1350			
COc1cc2ncnc(Sc3nccs3)c2cc1OCCCN1CCOCC1	> 10000	1020			
COc1cc2ncnc(Sc3nc(C)c(CC(=O)Nc4cccc(Cl)c4)s3)c2cc1OC	> 10000	450			
COCCOc1cc2ncnc(Sc3nnc(NC(C)=O)s3)c2cc1OCCOC	> 10000	> 11000			
COc1cc2c(Sc3nccs3)ncnc2cc1OCCN1CCCCC1	> 10000	1500			
C#Cc1cccc(NC(=O)Nc2nnc(Sc3ncnc4cc(OCCOC)c(OCCOC)cc34)s2)c1	> 10000	5			< 50
COCCOc1cc2ncnc(Sc3nc(C)c(CC(=O)Nc4cc(C)cc(C)c4)s3)c2cc1OCCOC	> 10000	625			
COc1cc2c(Sc3nccs3)ncnc2cc1OCCCN1CCOCC1	> 10000	1150			
